From PubChem
Most compounds without a hit are left out; they make up all but 1.5% or so of the library.
Cneo AK release: Cryptococcus neoformans lysis via adenylate kinase release | C. neoformans lysis, adenylate kinase release luminescence, 4 h; normalised: neutral wells 0, clomiphene wells 100 | lysis activity, % at 15 µM | AID 651654 | 360,000 tested, 0.2% active;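 active means mean lysis activity across replicates of at least 80%, whatever share of replicates individually reach that level; inactive means mean lysis activity below 80%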
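Material – Cryptococcus neoformans yeast cells · Quantity – 5 × 10^6 yeast cells/mL · Buffer or medium – YPD medium · Compound – single dose · Timing – 4 h static compound exposure, 37 °C, read 1 h post-reagent · Signal – adenylate kinase release luminescence · Read-out basis – lysis from increased AK signal · Benchmarks – Clomiphene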
Mot1-301 SUMO: SUMOylation pathway inhibition by Mot1-301 growth rescue; S. cerevisiae Mot1-301 growth rescue, ATP luminescence, 38.5C; percent above DMSO median, 100 means doubled; AID 2716; 320,000 tested, 1% active; growth rescue, % at 18.8 µM;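 active means every valid replicate shows activation above 250% relative to neutral control wells; inactive means the rest, any valid replicate at or below 250%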;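 further: OY570 slx delta 5 strain wells were the positive control but not used for scaling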
C2C12 statin: suppression of simvastatin myotoxicity | C2C12 myotubes + simvastatin, ATP luminescence, 48 h; scaled: DMSO 0, geranylgeraniol control 100 | rescue of ATP level, % at 7.49 µM | 330,000 tested, 0.78% active | AID 602340;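 active means mean ATP rescue above about 67%, or every replicate alone reaching that limit, limit read from the data, passing the limit was not always enough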;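 further: myotubes were challenged with 10 µM simvastatin during compound exposure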
Starred values were filed as active, the others as inactive; nt = not tested or not shown.

SMILES | Cneo AK release | Mot1-301 SUMO | C2C12 statin
C[C@@H]1CN([C@@H](C)CO)S(=O)(=O)c2ccc(-c3ccc(C(=O)N(C)C)cc3)cc2O[C@H]1CN(C)C(=O)C1CC1 | nt | nt | -7
COc1cccc(NC(=O)N[C@H]2CC[C@@H](CC(=O)N3CCCCC3)O[C@@H]2CO)c1 | -19 | nt | -3
Cn1c(SCc2nc(-c3ccccc3)no2)nnc1-c1cccs1 | 8 | 6 | -2
O=C(C[C@H]1C[C@H]2c3cc(NC(=O)Nc4ccc(F)cc4)ccc3O[C@H]2[C@H](CO)O1)NC1CCCCC1 | 1 | nt | 3
CC(=O)N1C=CN(C(C)=O)C(c2cn(C)c3ccccc23)C1c1cn(C)c2ccccc12 (configuration not stated) | 0 | -2 | 115*
CCCNC(=O)C[C@H]1CC[C@H]2[C@@H](COC[C@@H](O)CN2Cc2ccccc2F)O1 | 4 | nt | -4
CN(C)c1ccc(CN(C(=O)c2ccc(Cl)c([N+](=O)[O-])c2)C2CCS(=O)(=O)C2)cc1 (configuration not stated) | nt | 341* | -13
COC(=O)[C@@H]1[C@@H](CO)[C@@H]2Cn3c(ccc(-c4ccccc4)c3=O)[C@@H]2N1CC1CCCCC1 | 2 | nt | 17
O=C(CCc1nnc2n(Cc3ccc(Cl)cc3)c(=O)c3ccccc3n12)N1CCN(c2ccccn2)CC1 | 0 | 7 | -13
Cc1ccc(C2/C(=C(\O)c3cnn(-c4ccccc4)c3C)C(=O)C(=O)N2CCN(C)C)o1 (configuration not stated) | 0 | -18 | 0
O=C(Nc1ccc2c(c1)OCO2)c1ccc2nc[nH]c2c1 | 1 | 17 | 86*
CN(C)C(=O)[C@@H]1[C@@H](CO)[C@@H]2Cn3c(ccc(-c4ccccc4)c3=O)[C@@H]2N1Cc1ccccc1 | 4 | nt | 25
O=C(Nc1ccc([N+](=O)[O-])cc1)c1ccc(Cn2cc([N+](=O)[O-])cn2)cc1 | nt | 19 | nt
CCn1c(=O)c2ccccc2n2c(SCC(=O)N3CCc4ccccc4C3)nnc12 | -3 | 16 | 4
COc1ccc2oc(=O)cc(CN3CCN(Cc4ccc(OC)c(OC)c4OC)CC3)c2c1 | 3 | -9 | 123*
COc1ccc(NC(=O)Nc2ccc3c(c2)C(=O)N([C@@H](C)CO)C[C@H](C)[C@H](CN(C)S(=O)(=O)c2ccc(F)cc2)OCCCC[C@@H](C)O3)cc1 | 0 | nt | nt
C[C@H]1CN([C@@H](C)CO)S(=O)(=O)c2ccc(-c3ccccc3)cc2O[C@H]1CN(C)C(=O)c1ccc2c(c1)OCO2 | -2 | nt | -10
O=C(C[C@H]1CC[C@@H](NC(=O)c2cccc(F)c2)[C@H](CO)O1)Nc1nccs1 | 20 | nt | 16
Cn1c(C(=O)O)c(CC(=O)N2CCC(Cc3ccccc3)CC2)c2ccccc21 | 2 | 893* | nt
CCOC(=O)c1cc(NC(=O)NCc2ccco2)c(C)nc1C | -1 | -9 | 83*
C[C@@H]1CN([C@H](C)CO)S(=O)(=O)c2ccc(C#Cc3cccnc3)cc2O[C@H]1CN(C)C(=O)CN(C)C | 2 | nt | -1
C[C@H](O)C#Cc1cnc2c(c1)C(=O)N([C@H](C)CO)C[C@H](C)[C@@H](CN(C)C(=O)CN1CCOCC1)O2 | -1 | nt | 30
COc1ccc(S(=O)(=O)Nc2ccc3c(c2)C(=O)N([C@H](C)CO)C[C@@H](C)[C@H](CN(C)S(=O)(=O)c2ccc(F)cc2)OCCCC[C@H](C)O3)cc1 | -1 | nt | 159*
CCCCCCOC(=O)CCc1c(C)nc(N)[nH]c1=O | 1 | -9 | 98*
CCCCN1CNC(=S)N(CCc2ccc(OCC)c(OCC)c2)C1 | 0 | -32 | -4
SMILES | Cneo AK release | Mot1-301 SUMO | C2C12 statin
COc1ccc(C(=O)Nc2n[nH]c(-c3ccncc3)n2)cc1 | 0 | 177 | 107*
CC(C)NC(=O)Nc1ccc2c(c1)CC(=O)N([C@@H](C)CO)C[C@@H](C)[C@@H](CN(C)C(=O)Nc1ccc3c(c1)OCO3)O2 | -11 | nt | -19
O=C(Nc1ccc2oc(-c3ccncc3)nc2c1)c1ccc([N+](=O)[O-])o1 | -12 | -3 | 145*
COc1ccccc1C(=O)NCC(=O)OC(C)C(=O)NC(=O)NC1CCCCC1 (configuration not stated) | 1 | 6 | 87*
CCCNC(=O)C[C@H]1C[C@@H]2c3cc(NC(=O)CC4CC4)ccc3O[C@@H]2[C@@H](CO)O1 | 6 | nt | -4
COc1ccc(-c2cc(C(F)(F)F)nc(SCCC(=O)Nc3cc(C)on3)n2)cc1 | 2 | 17 | nt
Cc1ccc(S(=O)(=O)N[C@H]2C=C[C@@H](CC(=O)N3CCC(Cc4ccccc4)CC3)O[C@H]2CO)cc1 | 85* | nt | 9
O=C(O)c1cccnc1SCC(=O)N1CCCCCC1 | 4 | -5 | nt
